Assay results as given in ChEMBL document CHEMBL5724801, “EUbOPEN Chemogenomics Library - Multiplex” (2024).
“And” between values parts separate entries of the source, which are not always exact repeats. Equal values may be shown once.

Test system: U2OS
Test: Multiplex assay against U2OS
Format: toxicity, cell-based
Settings: human
Outline: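 Hoechst33342, BioTracker Green Microtubule Cytoskeleton Dye, MitoTracker Red and Annexin V Alexa Fluor 680 were added to live cells at seeding, and imaging on a CQ1 microscope at 37°C and 5% CO2 followed compound addition. Gating by CellPathfinder machine learning separated cells into Hoechst high-intensity objects or normal cells, then normal cells into healthy, pyknosed or fragmented nuclei, then pyknosed cells into mitotic or apoptotic. Per cents of healthy-nucleus cells are reported for the tubulin, mitochondrial-mass and membrane-permeability phenotypes.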

[1] = 12 h, 1 µM, compound concentration 1 uM
[2] = 12 h, 10 µM, compound concentration 10 uM
[3] = 24 h, 1 µM, compound concentration 1 uM
[4] = 24 h, 10 µM, compound concentration 10 uM
[5] = 48 h, 1 µM, compound concentration 1 uM
[6] = 48 h, 10 µM, compound concentration 10 uM

CCn1c(-c2ccncc2)cc2c1CCNC2=O
Population Apoptotic (%) [1]: 53.12% and 58.33% | Population Fragmented Nuclei (%) [1]: 2.21% and 6.71% | Population Healthy Nuclei (%) [1]: 88.95% and 78.66% | Population Hoechst High Intensity Objects (%) [1]: 0% | Population Membrane Permeable-Phenotype (%) [1]: 0.93% and 4.65% | Population Mitochondria Different-Phenotype (%) [1]: 0.31% and 6.98% | Population Mitotic Cells (%) [1]: 46.88% and 41.67% | Population Normal (%) [1]: 100% | Population Pyknosed Nuclei (%) [1]: 8.84% and 14.63% | Population Tubulin-Different-Phenotype (%) [1]: 1.24% and 3.88% | Total Cell Count [1]: 362 and 164 | Population Apoptotic (%) [2]: 43.94% and 36.59% | Population Fragmented Nuclei (%) [2]: 4.31% and 5.7% | Population Healthy Nuclei (%) [2]: 69.8% and 68.35% | Population Hoechst High Intensity Objects (%) [2]: 0% | Population Membrane Permeable-Phenotype (%) [2]: 3.93% and 8.33% | Population Mitochondria Different-Phenotype (%) [2]: 0% and 6.48% | Population Mitotic Cells (%) [2]: 56.06% and 63.41% | Population Normal (%) [2]: 100% | Population Pyknosed Nuclei (%) [2]: 25.88% and 25.95% | Population Tubulin-Different-Phenotype (%) [2]: 2.25% and 1.85% | Total Cell Count [2]: 255 and 158 | Population Apoptotic (%) [3]: 59.26% and 60% | Population Fragmented Nuclei (%) [3]: 3.6% and 7.14% | Population Healthy Nuclei (%) [3]: 75.58% and 63.1% | Population Hoechst High Intensity Objects (%) [3]: 0% | Population Membrane Permeable-Phenotype (%) [3]: 1.02% and 6.6% | Population Mitochondria Different-Phenotype (%) [3]: 0% and 13.21% | Population Mitotic Cells (%) [3]: 40.74% and 40% | Population Normal (%) [3]: 100% | Population Pyknosed Nuclei (%) [3]: 20.82% and 29.76% | Population Tubulin-Different-Phenotype (%) [3]: 1.02% and 5.66% | Total Cell Count [3]: 389 and 168 | Population Apoptotic (%) [4]: 46.96% and 46.84% | Population Fragmented Nuclei (%) [4]: 11.97% and 16.77% | Population Healthy Nuclei (%) [4]: 43.63% and 34.16% | Population Hoechst High Intensity Objects (%) [4]: 0% | Population Membrane Permeable-Phenotype (%) [4]: 1.77% and 9.09% | Population Mitochondria Different-Phenotype (%) [4]: 0% and 9.09% | Population Mitotic Cells (%) [4]: 53.04% and 53.16% | Population Normal (%) [4]: 100% | Population Pyknosed Nuclei (%) [4]: 44.4% and 49.07% | Population Tubulin-Different-Phenotype (%) [4]: 3.54% and 5.45% | Total Cell Count [4]: 259 and 161 | Population Apoptotic (%) [5]: 67.24% and 64.84% | Population Fragmented Nuclei (%) [5]: 5.9% and 9.91% | Population Healthy Nuclei (%) [5]: 56.11% and 49.1% | Population Hoechst High Intensity Objects (%) [5]: 0% | Population Membrane Permeable-Phenotype (%) [5]: 3.5% and 6.42% | Population Mitochondria Different-Phenotype (%) [5]: 0% and 4.59% | Population Mitotic Cells (%) [5]: 32.76% and 35.16% | Population Normal (%) [5]: 100% | Population Pyknosed Nuclei (%) [5]: 37.99% and 40.99% | Population Tubulin-Different-Phenotype (%) [5]: 7.39% and 6.42% | Total Cell Count [5]: 458 and 222 | Population Apoptotic (%) [6]: 66.29% and 76.67% | Population Fragmented Nuclei (%) [6]: 10.3% and 11.18% | Population Healthy Nuclei (%) [6]: 14.59% and 9.87% | Population Hoechst High Intensity Objects (%) [6]: 0% and 0.65% | Population Mitochondria Different-Phenotype (%) [6]: 0% | Population Mitotic Cells (%) [6]: 33.71% and 23.33% | Population Normal (%) [6]: 100% and 99.35% | Population Pyknosed Nuclei (%) [6]: 75.11% and 78.95% | Population Tubulin-Different-Phenotype (%) [6]: 23.53% and 26.67% | Total Cell Count [6]: 233 and 153

Cc1cnc(-c2cc(N3CCN(C(=O)CCS(C)(=O)=O)CC3)ncc2Cl)c(C)c1
Population Apoptotic (%) [1]: 86% and 100% | Population Fragmented Nuclei (%) [1]: 37% and 18% | Population Healthy Nuclei (%) [1]: 54% and 73% | Population Hoechst High Intensity Objects (%) [1]: 2% and 1% | Population Membrane Permeable-Phenotype (%) [1]: 10% | Population Mitochondria Different-Phenotype (%) [1]: 1% and 7% | Population Mitotic Cells (%) [1]: 13% and 0% | Population Normal (%) [1]: 97% and 98% | Population Pyknosed Nuclei (%) [1]: 8% | Population Tubulin-Different-Phenotype (%) [1]: 2% and 7% | Total Cell Count [1]: 183 and 111 | Population Apoptotic (%) [2]: 85% and 75% | Population Fragmented Nuclei (%) [2]: 24% and 17% | Population Healthy Nuclei (%) [2]: 67% and 73% | Population Hoechst High Intensity Objects (%) [2]: 1% | Population Mitochondria Different-Phenotype (%) [2]: 3% and 7% | Population Mitotic Cells (%) [2]: 14% and 25% | Population Normal (%) [2]: 98% | Population Pyknosed Nuclei (%) [2]: 8% and 9% | Total Cell Count [2]: 258 and 88 | Population Apoptotic (%) [3]: 80% and 90% | Population Fragmented Nuclei (%) [3]: 30% and 17% | Population Healthy Nuclei (%) [3]: 62% and 75% | Population Hoechst High Intensity Objects (%) [3]: 2% | Population Membrane Permeable-Phenotype (%) [3]: 5% and 8% | Population Mitochondria Different-Phenotype (%) [3]: 3% and 5% | Population Mitotic Cells (%) [3]: 20% and 10% | Population Normal (%) [3]: 97% | Population Pyknosed Nuclei (%) [3]: 6% and 7% | Population Tubulin-Different-Phenotype (%) [3]: 2% and 8% | Total Cell Count [3]: 220 and 136 | Population Apoptotic (%) [4]: 80% and 85% | Population Fragmented Nuclei (%) [4]: 20% and 21% | Population Healthy Nuclei (%) [4]: 74% and 64% | Population Hoechst High Intensity Objects (%) [4]: 2% and 0% | Population Mitochondria Different-Phenotype (%) [4]: 2% and 1% | Population Mitotic Cells (%) [4]: 20% and 14% | Population Normal (%) [4]: 97% and 99% | Population Pyknosed Nuclei (%) [4]: 4% and 13% | Population Tubulin-Different-Phenotype (%) [4]: 0% and 7% | Total Cell Count [4]: 309 and 103 | Population Apoptotic (%) [5]: 78% and 95% | Population Fragmented Nuclei (%) [5]: 29% and 15% | Population Healthy Nuclei (%) [5]: 63% and 73% | Population Hoechst High Intensity Objects (%) [5]: 0% and 1% | Population Membrane Permeable-Phenotype (%) [5]: 3% and 4% | Population Mitochondria Different-Phenotype (%) [5]: 2% and 5% | Population Normal (%) [5]: 99% and 98% | Population Pyknosed Nuclei (%) [5]: 7% and 10% | Population Tubulin-Different-Phenotype (%) [5]: 1% and 3% | Total Cell Count [5]: 325 and 184 | Population Apoptotic (%) [6]: 94% and 100% | Population Fragmented Nuclei (%) [6]: 11% and 22% | Population Healthy Nuclei (%) [6]: 80% and 71% | Population Hoechst High Intensity Objects (%) [6]: 1% and 3% | Population Membrane Permeable-Phenotype (%) [6]: 4% and 13% | Population Mitochondria Different-Phenotype (%) [6]: 2% and 7% | Population Mitotic Cells (%) [6]: 5% and 0% | Population Normal (%) [6]: 98% and 96% | Population Pyknosed Nuclei (%) [6]: 7% and 5% | Population Tubulin-Different-Phenotype (%) [6]: 2% and 7%

CC(C)C[C@H](CO)Nc1nc(S[C@@H](C)c2ccccc2)nc2nc(N)sc12 [AZD-8797]
Population Apoptotic (%) [1]: 83% and 100% | Population Fragmented Nuclei (%) [1]: 20% and 12% | Population Healthy Nuclei (%) [1]: 65% and 82% | Population Hoechst High Intensity Objects (%) [1]: 3% and 0% | Population Membrane Permeable-Phenotype (%) [1]: 5% | Population Mitochondria Different-Phenotype (%) [1]: 1% and 5% | Population Mitotic Cells (%) [1]: 16% and 0% | Population Normal (%) [1]: 96% and 100% | Population Pyknosed Nuclei (%) [1]: 14% and 5% | Population Tubulin-Different-Phenotype (%) [1]: 2% and 3% | Total Cell Count [1]: 177 and 95 | Population Apoptotic (%) [2]: 63% and 78% | Population Fragmented Nuclei (%) [2]: 21% and 9% | Population Healthy Nuclei (%) [2]: 56% and 79% | Population Hoechst High Intensity Objects (%) [2]: 4% and 2% | Population Membrane Permeable-Phenotype (%) [2]: 30% and 10% | Population Mitochondria Different-Phenotype (%) [2]: 12% and 16% | Population Mitotic Cells (%) [2]: 36% and 21% | Population Normal (%) [2]: 95% and 97% | Population Pyknosed Nuclei (%) [2]: 22% and 10% | Total Cell Count [2]: 222 and 135 | Population Apoptotic (%) [3]: 81% and 83% | Population Fragmented Nuclei (%) [3]: 20% and 17% | Population Healthy Nuclei (%) [3]: 68% and 77% | Population Hoechst High Intensity Objects (%) [3]: 1% and 0% | Population Membrane Permeable-Phenotype (%) [3]: 2% and 4% | Population Mitochondria Different-Phenotype (%) [3]: 0% and 2% | Population Mitotic Cells (%) [3]: 18% and 16% | Population Normal (%) [3]: 98% and 100% | Population Pyknosed Nuclei (%) [3]: 10% and 4% | Population Tubulin-Different-Phenotype (%) [3]: 2% and 3% | Total Cell Count [3]: 219 and 121 | Population Apoptotic (%) [4]: 76% and 100% | Population Fragmented Nuclei (%) [4]: 20% and 7% | Population Healthy Nuclei (%) [4]: 58% and 86% | Population Hoechst High Intensity Objects (%) [4]: 3% and 1% | Population Membrane Permeable-Phenotype (%) [4]: 22% and 9% | Population Mitochondria Different-Phenotype (%) [4]: 12% | Population Mitotic Cells (%) [4]: 24% and 0% | Population Normal (%) [4]: 96% and 98% | Population Tubulin-Different-Phenotype (%) [4]: 13% and 6% | Total Cell Count [4]: 245 and 156 | Population Apoptotic (%) [5]: 94% and 100% | Population Fragmented Nuclei (%) [5]: 18% and 15% | Population Healthy Nuclei (%) [5]: 69% and 77% | Population Hoechst High Intensity Objects (%) [5]: 2% | Population Membrane Permeable-Phenotype (%) [5]: 6% and 2% | Population Mitochondria Different-Phenotype (%) [5]: 0% and 2% | Population Mitotic Cells (%) [5]: 5% and 0% | Population Normal (%) [5]: 97% | Population Pyknosed Nuclei (%) [5]: 11% and 6% | Population Tubulin-Different-Phenotype (%) [5]: 2% | Total Cell Count [5]: 352 and 181 | Population Apoptotic (%) [6]: 90% and 96% | Population Fragmented Nuclei (%) [6]: 26% and 12% | Population Healthy Nuclei (%) [6]: 54% and 74% | Population Hoechst High Intensity Objects (%) [6]: 4% and 3% | Population Membrane Permeable-Phenotype (%) [6]: 20% and 11% | Population Mitochondria Different-Phenotype (%) [6]: 10% and 5% | Population Mitotic Cells (%) [6]: 9% and 3% | Population Normal (%) [6]: 95% and 96% | Population Pyknosed Nuclei (%) [6]: 19% and 12% | Population Tubulin-Different-Phenotype (%) [6]: 14% and 4% | Total Cell Count [6]: 296 and 218
